Assay results as given in ChEMBL document CHEMBL1764968, “Structural simplification of bioactive natural products with multicomponent synthesis. 3. Fused uracil-containing heterocycles as novel topoisomerase-targeting agents” (2011).

Assays:
HeLa = assay: Cytotoxicity against human HeLa cells after 72 hrs by MTT assay; type: functional
Method in brief: (§1)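 Cells plated 24 h in 96-well plates at 10,000–40,000 cells/mL depending on line. U373 grown in MEM, other lines in RPMI, both with 5% heat-inactivated FCS. Cells exposed to compounds (or none, control) for 72 h. MTT reduction to formazan read at 570 nm against 630 nm reference. Sextuplicate per condition.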

Jurkat = assay: Cytotoxicity against human Jurkat cells after 72 hrs by MTT assay; type: functional; method in brief: as §1
MCF7 = assay: Cytotoxicity against human MCF7 cells after 72 hrs by MTT assay; type: functional; conditions: MCF7, 72 h; method in brief: as §1
A549 = assay: Cytotoxicity against human A549 cells after 72 hrs by MTT assay; type: functional; conditions: A549, 72 h; method in brief: as §1
LoVo = assay: Cytotoxicity against human LoVo cells after 72 hrs by MTT assay; type: functional; method in brief: as §1
[1] = Cytotoxicity against human U373 cells after 72 hrs by MTT assay; type: functional, U-373MG ATCC; conditions: U373 MG; method in brief: as §1
SK-MEL = assay: Cytotoxicity against human SK-MEL cells after 72 hrs by MTT assay; type: functional; method in brief: as §1
PC-3 = assay: Cytotoxicity against human PC3 cells after 72 hrs by MTT assay; type: functional; conditions: PC-3, 72 h; method in brief: as §1

SMILES	GI50 (HeLa) [nM]	GI50 (Jurkat) [nM]	GI50 (MCF7) [nM]	GI50 (A549) [nM]	GI50 (LoVo) [nM]	GI50 [1] [nM]	GI50 (SK-MEL) [nM]	GI50 (PC-3) [nM]
O=C1c2ccccc2-c2nc3[nH]c(=O)[nH]c(=O)c3c(-c3ccc(F)cc3)c21	> 10000	7400	> 10000	> 10000	3500	8700	10000	9000
COc1cc(C2C3=C(Nc4[nH]c(=O)[nH]c(=O)c42)c2ccccc2C3=O)cc(Br)c1OC (centres undefined)	3800	200	780	480	380	370	480	> 10000
Cc1ccc(-c2c3c(nc4[nH]c(=O)[nH]c(=O)c24)-c2ccccc2C3=O)cc1	6400	1100	6400	5800				
O=C1c2ccccc2-c2nc3[nH]c(=O)[nH]c(=O)c3c(-c3ccc(F)c(Br)c3)c21	5600	980	5500	2800				
Cc1ccc(C2C3=C(Nc4[nH]c(=O)[nH]c(=O)c42)c2ccccc2C3=O)cc1 (centres undefined)	8600	5600	7600	5900				
O=C1c2ccccc2-c2nc3[nH]c(=O)[nH]c(=O)c3cc21	> 10000	> 10000	> 10000	> 10000	9500	7500	10000	> 10000
O=C1C2=C(Nc3[nH]c(=O)[nH]c(=O)c3C2c2ccc3c(c2)OCCO3)c2ccccc21 (centres undefined)	5400	6900	8400	7800				
O=C1C2=C(Nc3[nH]c(=O)[nH]c(=O)c3C2c2ccc(Cl)cc2Cl)c2ccccc21 (centres undefined)	950	760	7000	7400	1400	4200	3900	2400
COc1ccc(-c2c3c(nc4[nH]c(=O)[nH]c(=O)c24)-c2ccccc2C3=O)c(OC)c1OC	310	470	470	260	350	360	430	900
O=C1c2ccccc2-c2nc3[nH]c(=O)[nH]c(=O)c3c(-c3ccc4c(c3)OCCO4)c21	8800	5500	8500	7500				
O=C1c2ccccc2-c2nc3[nH]c(=O)[nH]c(=O)c3c(-c3ccnc4ccccc34)c21	7600	8200	9500	> 10000				
CC(C)c1ccc(C2C3=C(Nc4[nH]c(=O)[nH]c(=O)c42)c2ccccc2C3=O)cc1 (centres undefined)	5800	960	9100	> 10000				
O=C1C2=C(Nc3[nH]c(=O)[nH]c(=O)c3C2c2ccc(OC(F)(F)F)cc2)c2ccccc21 (centres undefined)	5600	960	5800	5700				
COc1ccc(C2C3=C(Nc4[nH]c(=O)[nH]c(=O)c42)c2ccccc2C3=O)c(OC)c1OC (centres undefined)	350	490	480	540	220	260	400	> 10000
CCOc1ccc(C2C3=C(Nc4[nH]c(=O)[nH]c(=O)c42)c2ccccc2C3=O)cc1 (centres undefined)	7400	910	6600	5800				
CCOc1ccc(-c2c3c(nc4[nH]c(=O)[nH]c(=O)c24)-c2ccccc2C3=O)cc1	5300	760	5600	6000				

SMILES	GI50 (HeLa) [nM]	GI50 (Jurkat) [nM]	GI50 (MCF7) [nM]	GI50 (A549) [nM]	GI50 (LoVo) [nM]	GI50 [1] [nM]	GI50 (SK-MEL) [nM]	GI50 (PC-3) [nM]
COc1ccc(-c2c3c(nc4[nH]c(=O)[nH]c(=O)c24)-c2ccccc2C3=O)cc1	5500	960	2400	> 10000	870	2400	4700	880
O=C1C2=C(Nc3[nH]c(=O)[nH]c(=O)c3C2c2ccc(F)cc2)c2ccccc21 (centres undefined)	> 10000	> 10000	> 10000	> 10000	4600	5600	10000	4000
O=C1c2ccccc2-c2nc3[nH]c(=O)[nH]c(=O)c3c(-c3ccc(C(F)(F)F)cc3)c21	3800	960	5600	7800				
O=C1c2ccccc2-c2nc3[nH]c(=O)[nH]c(=O)c3c(-c3ccc(Cl)c(Cl)c3)c21	350	230	740	120	70	80	80	> 10000
O=C1c2ccccc2-c2nc3[nH]c(=O)[nH]c(=O)c3c(-c3ccc(OC(F)(F)F)cc3)c21	5800	950	6600	8000				
O=C1C2=C(Nc3[nH]c(=O)[nH]c(=O)c3C2c2ccc(F)c(Br)c2)c2ccccc21 (centres undefined)	5400	990	5500	5600				
COc1ccc(C2C3=C(Nc4[nH]c(=O)[nH]c(=O)c42)c2ccccc2C3=O)cc1OC (centres undefined)	600	400	690	4800	800	700	860	> 10000
COc1cc(-c2c3c(nc4[nH]c(=O)[nH]c(=O)c24)-c2ccccc2C3=O)cc(Br)c1OC	340	170	950	310	350	600	470	> 10000
COc1ccc(-c2c3c(nc4[nH]c(=O)[nH]c(=O)c24)-c2ccccc2C3=O)cc1OC	530	220	750	830	440	600	470	> 10000
COc1ccc(C2C3=C(Nc4[nH]c(=O)[nH]c(=O)c42)c2ccccc2C3=O)cc1 (centres undefined)	6900	870	3600	9200	2200	4100	4800	3000
O=C1C2=C(Nc3[nH]c(=O)[nH]c(=O)c3C2c2ccnc3ccccc23)c2ccccc21 (centres undefined)	5600	8200	9400	8600				
CC[C@@]1(O)C(=O)OCc2c1cc1n(c2=O)Cc2cc3ccccc3nc2-1 [CAMPTOTHECIN]	1300	90	6000	200	8	33	47	480
CC(C)c1ccc(-c2c3c(nc4[nH]c(=O)[nH]c(=O)c24)-c2ccccc2C3=O)cc1	850	490	6900	8200				
O=C1C2=C(Nc3[nH]c(=O)[nH]c(=O)c3C2c2ccc(Cl)c(Cl)c2)c2ccccc21 (centres undefined)	5800	350	800	590	460	420	500	6200
O=C1C2=C(Nc3[nH]c(=O)[nH]c(=O)c3C2c2ccc(C(F)(F)F)cc2)c2ccccc21 (centres undefined)	5600	2200	1500	5200				
